Measured values reported in ChEMBL document CHEMBL1124214, “Synthesis, binding studies, and structure-activity relationships of 1-aryl-and 2-aryl[1]benzopyranopyrazol-4-ones, central benzodiazepine receptor ligands” (J Med Chem, 1988).

Biological target: GABA-A receptor; anion channel
Assay: Inhibition of [3H]flunitrazepam binding to benzodiazepine receptor in bovine brain membrane
Format: cell membranes, Bos taurus
Procedure, shortened: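 Bovine brain membranes (0.4-0.5 mg protein) incubated in triplicate with 0.6 nM [3H]flunitrazepam, 90 min at 0 °C, 50 mM Tris-HCl; compounds in EtOH unless noted. Rapid GF/B filtration, buffer wash, scintillation counting; nonspecific binding with 10 μM diazepam. IC50 from log-probit plots, mean ± SEM of seven determinations.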

In order of falling IC50:
1. Cc1nn(-c2ccccc2[N+](=O)[O-])c2c1c(=O)oc1ccccc12  43000 nM
2. Cc1ccccc1-n1nc(C)c2c(=O)oc3ccccc3c21  30000 nM
3. Cc1c2c(=O)oc3ccccc3c2nn1-c1cccc(Br)c1  25000 nM
4. Cc1nn(-c2ccccc2Cl)c2c1c(=O)oc1ccccc12  16000 nM
5. O=c1oc2ccccc2c2c1c(-c1ccccc1)nn2-c1ccccc1  16000 nM
6. COc1ccccc1-n1nc(C)c2c(=O)oc3ccccc3c21  8000 nM
7. COc1cccc(-n2nc3c(c2C)c(=O)oc2ccccc23)c1  5000 nM
8. Cc1nn(-c2cccc(N)c2)c2c1c(=O)oc1ccccc12  3400 nM
9. Cc1c2c(=O)oc3ccccc3c2nn1-c1ccccc1  3100 nM
10. Cc1cccc(-n2nc3c(c2C)c(=O)oc2ccccc23)c1  3000 nM
11. Cc1ccc(-n2nc(C)c3c(=O)oc4ccccc4c32)cc1  2000 nM
12. Cc1nn(-c2ccc(N)cc2)c2c1c(=O)oc1ccccc12  1300 nM
13. Cc1nn(-c2ccc([N+](=O)[O-])cc2)c2c1c(=O)oc1ccccc12  1000 nM
14. CNC1=Nc2ccc(Cl)cc2C(c2ccccc2)=[N+]([O-])C1 [CHLORDIAZEPOXIDE]  790 nM
15. COc1cccc(-n2nc(C)c3c(=O)oc4ccccc4c32)c1  750 nM
16. Cc1nn(-c2ccc(Cl)cc2)c2c1c(=O)oc1ccccc12  750 nM
17. COc1ccc(-n2nc(C)c3c(=O)oc4ccccc4c32)cc1  700 nM
18. Cc1nn(-c2ccccc2N)c2c1c(=O)oc1ccccc12  630 nM
19. Cc1nn(-c2cccc([N+](=O)[O-])c2)c2c1c(=O)oc1ccccc12  320 nM
20. Cc1nn(-c2ccccc2)c2c1c(=O)oc1ccccc12  300 nM
21. Cc1cccc(-n2nc(C)c3c(=O)oc4ccccc4c32)c1  280 nM
22. Cc1nn(-c2cccc(Br)c2)c2c1c(=O)oc1ccccc12  100 nM
23. Cc1nn(-c2cccc(Cl)c2)c2c1c(=O)oc1ccccc12  90 nM
24. Cc1cc(C)cc(-n2nc(C)c3c(=O)oc4ccccc4c32)c1  65 nM
25. CN1C(=O)CN=C(c2ccccc2)c2cc(Cl)ccc21 [DIAZEPAM]  25 nM

Organism: Bos taurus
Assay: Percentage inhibition of [3H]flunitrazepam binding to benzodiazepine receptor of bovine brain membrane at 34 uM
Procedure, shortened: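 Specific [3H]flunitrazepam binding (0.6 nM) to bovine brain membranes, 90 min at 0 °C in 50 mM Tris-HCl, triplicate incubations; test compound at 34 μM, EtOH vehicle unless noted. Filtration through GF/B, scintillation counting; 10 μM diazepam defines nonspecific binding. Percent inhibition as mean ± SEM of five determinations.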

In order of rising inhibition:
1. Cc1nn(-c2ccccc2Cl)c2c1c(=O)oc1ccccc12  34%
2. O=c1oc2ccccc2c2c1c(-c1ccccc1)nn2-c1ccccc1  34%
